Test results from ChEMBL document CHEMBL1833943, “Synthesis and structure-activity relationships of varied ether linker analogues of the antitubercular drug (6S)-2-nitro-6-{[4-(trifluoromethoxy)benzyl]oxy}-6,7-dihydro-5h-imidazo[2,1-b][1,3]oxazine (PA-824)” (J Med Chem, 2011).
Values after ≈ are worked out from the molar mass of the structure shown.

Assays:
[1] = system: Mycobacterium tuberculosis; experiment: Antituberculosis activity against Mycobacterium tuberculosis H37Rv under aerobic conditions by microplate alamar blue assay; format: functional
[2] = system: Mycobacterium tuberculosis; experiment: Antituberculosis activity against Mycobacterium tuberculosis H37Rv under anaerobic conditions by fluorescence based low-oxygen-recovery assay; format: functional
[3] = Aqueous solubility of the compound in water at pH 7 by HPLC analysis; format: physicochemical
Method in brief: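 Solubility measured in water at pH 7 and 20 °C, quantified by HPLC.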

For `O=[N+]([O-])c1cn2c(n1)OC[C@@H](OCCCC#Cc1ccc(-c3ccc(F)cc3)cc1)C2`, the MIC [1] was 0.07 µM (≈ 0.0295 µg/mL) and the MIC [2] was 1.6 µM (≈ 0.674 µg/mL).
In the case of `O=[N+]([O-])c1cn2c(n1)OC[C@@H](OCCCC#Cc1ccc(-c3ccc(C(F)(F)F)cc3)cc1)C2`, the MIC [1] was 0.085 µM (≈ 0.0401 µg/mL) and the MIC [2] was over 128 µM.
`O=[N+]([O-])c1cn2c(n1)OC[C@@H](OCCCC#Cc1ccc(-c3ccc(C(F)(F)F)nc3)cc1)C2` showed an MIC [1] of 0.11 µM (≈ 0.052 µg/mL) and an MIC [2] of 63 µM (≈ 29.8 µg/mL).
With `O=[N+]([O-])c1cn2c(n1)OC[C@@H](OCCCC#Cc1ccc(-c3ccc(OC(F)F)cc3)cc1)C2` the MIC [1] was 0.035 µM (≈ 0.0164 µg/mL) and the MIC [2] was 39 µM (≈ 18.3 µg/mL).
`O=[N+]([O-])c1cn2c(n1)OC[C@@H](Oc1cc(-c3ccc(C(F)(F)F)nc3)ncn1)C2` gave an MIC [1] of 3 µM (≈ 1.22 µg/mL) and an MIC [2] of 62 µM (≈ 25.3 µg/mL).
`O=[N+]([O-])c1cn2c(n1)OC[C@@H](Oc1ccc(-c3ccc(F)cc3)cn1)C2` showed an MIC [1] of 0.37 µM (≈ 0.132 µg/mL) and an MIC [2] of 15 µM (≈ 5.34 µg/mL).
With `O=[N+]([O-])c1cn2c(n1)OC[C@@H](Oc1ccc(-c3ccc(C(F)(F)F)cc3)cn1)C2` the MIC [1] was 0.1 µM (≈ 0.0406 µg/mL) and the MIC [2] was 12 µM (≈ 4.88 µg/mL).
In the case of `O=[N+]([O-])c1cn2c(n1)OC[C@@H](Oc1ccc(-c3ccc(C(F)(F)F)nc3)cn1)C2`, the MIC [1] was 0.42 µM (≈ 0.171 µg/mL) and the MIC [2] was 14 µM (≈ 5.7 µg/mL).
In the case of `O=[N+]([O-])c1cn2c(n1)OC[C@@H](Oc1ccc(-c3ccc(OC(F)(F)F)cc3)nc1)C2`, the solubility [3] was 0.27 µg/mL (≈ 0.639 µM), the MIC [1] was 0.14 µM (≈ 0.0591 µg/mL) and the MIC [2] was 1.5 µM (≈ 0.633 µg/mL).
Work on `O=[N+]([O-])c1cn2c(n1)OC[C@@H](Oc1ccc(-c3ccc(F)cc3)nc1)C2` yielded an MIC [1] of 0.5 µM (≈ 0.178 µg/mL) and an MIC [2] of 5.6 µM (≈ 2 µg/mL).
In the case of `O=[N+]([O-])c1cn2c(n1)OC[C@@H](Oc1ccc(-c3ccc(C(F)(F)F)cc3)nc1)C2`, the MIC [1] was 0.78 µM (≈ 0.317 µg/mL) and the MIC [2] was 1.2 µM (≈ 0.488 µg/mL).
With `O=[N+]([O-])c1cn2c(n1)OC[C@@H](Oc1ccc(-c3ccc(C(F)(F)F)nc3)nc1)C2` the MIC [1] was 0.45 µM (≈ 0.183 µg/mL) and the MIC [2] was 17 µM (≈ 6.92 µg/mL).
Compound `O=[N+]([O-])c1cn2c(n1)OC[C@@H](Oc1ncc(-c3ccc(F)cc3)cn1)C2` has an MIC [1] of 1.6 µM (≈ 0.572 µg/mL) and an MIC [2] of 7.4 µM (≈ 2.64 µg/mL).
With `O=[N+]([O-])c1cn2c(n1)OC[C@@H](Oc1ncc(-c3ccc(C(F)(F)F)cc3)cn1)C2` the MIC [1] was 0.21 µM (≈ 0.0855 µg/mL) and the MIC [2] was 3 µM (≈ 1.22 µg/mL).
Compound `O=[N+]([O-])c1cn2c(n1)OC[C@@H](Oc1ncc(-c3ccc(C(F)(F)F)nc3)cn1)C2` has an MIC [1] of 1.3 µM (≈ 0.531 µg/mL) and an MIC [2] of 17 µM (≈ 6.94 µg/mL).
For `CC(O[C@@H]1COc2nc([N+](=O)[O-])cn2C1)c1ccc(-c2ccc(F)cc2)cc1` (stereo partly drawn), the MIC [1] was 0.22 µM (≈ 0.0843 µg/mL) and the MIC [2] was 1.3 µM (≈ 0.498 µg/mL).
In the case of `CC(O[C@@H]1COc2nc([N+](=O)[O-])cn2C1)c1ccc(-c2ccc(C(F)(F)F)cc2)cc1` (stereo partly drawn), the MIC [1] was 0.18 µM (≈ 0.078 µg/mL) and the MIC [2] was 2.2 µM (≈ 0.953 µg/mL).
Compound `CC(O[C@@H]1COc2nc([N+](=O)[O-])cn2C1)c1ccc(-c2ccc(C(F)(F)F)nc2)cc1` (stereo partly drawn) has an MIC [1] of 0.39 µM (≈ 0.169 µg/mL) and an MIC [2] of 4.3 µM (≈ 1.87 µg/mL).
`O=[N+]([O-])c1cn2c(n1)OC[C@@H](Oc1ccc(-c3ccc(F)cc3)cc1)C2` gave an MIC [1] of 0.31 µM (≈ 0.11 µg/mL) and an MIC [2] of 1.2 µM (≈ 0.426 µg/mL).
With `O=[N+]([O-])c1cn2c(n1)OC[C@@H](Oc1ccc(-c3ccc(C(F)(F)F)cc3)cc1)C2` the MIC [1] was 0.39 µM (≈ 0.158 µg/mL) and the MIC [2] was over 128 µM.
Work on `O=[N+]([O-])c1cn2c(n1)OC[C@@H](Oc1ccc(-c3ccc(C(F)(F)F)nc3)cc1)C2` yielded an MIC [1] of 0.51 µM (≈ 0.207 µg/mL) and an MIC [2] of 4.1 µM (≈ 1.67 µg/mL).
Work on `O=[N+]([O-])c1cn2c(n1)OC[C@@H](Oc1cccc(-c3ccc(OC(F)(F)F)cc3)n1)C2` yielded a solubility [3] of 0.12 µg/mL (≈ 0.284 µM), an MIC [1] of 0.24 µM (≈ 0.101 µg/mL) and an MIC [2] of 3.3 µM (≈ 1.39 µg/mL).
`O=[N+]([O-])c1cn2c(n1)OC[C@@H](Oc1cccc(-c3ccc(F)cc3)n1)C2` showed an MIC [1] of 3.2 µM (≈ 1.14 µg/mL) and an MIC [2] of 27 µM (≈ 9.62 µg/mL).
`O=[N+]([O-])c1cn2c(n1)OC[C@@H](Oc1cccc(-c3ccc(C(F)(F)F)cc3)n1)C2` gave an MIC [1] of 0.55 µM (≈ 0.223 µg/mL) and an MIC [2] of 35 µM (≈ 14.2 µg/mL).
Work on `O=[N+]([O-])c1cn2c(n1)OC[C@@H](Oc1cccc(-c3ccc(C(F)(F)F)nc3)n1)C2` yielded an MIC [1] of 5.7 µM (≈ 2.32 µg/mL) and an MIC [2] of over 128 µM.
For `O=[N+]([O-])c1cn2c(n1)OC[C@@H](Oc1cccc(-c3ccc(OC(F)F)cc3)n1)C2`, the MIC [1] was 0.52 µM (≈ 0.21 µg/mL) and the MIC [2] was 4.4 µM (≈ 1.78 µg/mL).
`O=[N+]([O-])c1cn2c(n1)OC[C@@H](Oc1ccnc(-c3ccc(OC(F)(F)F)cc3)c1)C2` showed a solubility [3] of 0.53 µg/mL (≈ 1.25 µM), an MIC [1] of 0.3 µM (≈ 0.127 µg/mL) and an MIC [2] of 2.6 µM (≈ 1.1 µg/mL).
`O=[N+]([O-])c1cn2c(n1)OC[C@@H](Oc1ccnc(-c3ccc(F)cc3)c1)C2` showed an MIC [1] of 0.67 µM (≈ 0.239 µg/mL) and an MIC [2] of 8.5 µM (≈ 3.03 µg/mL).
Compound `O=[N+]([O-])c1cn2c(n1)OC[C@@H](Oc1ccnc(-c3ccc(C(F)(F)F)cc3)c1)C2` has an MIC [1] of 0.65 µM (≈ 0.264 µg/mL) and an MIC [2] of over 128 µM.
`O=[N+]([O-])c1cn2c(n1)OC[C@@H](Oc1ccnc(-c3ccc(C(F)(F)F)nc3)c1)C2` showed an MIC [1] of 14 µM (≈ 5.7 µg/mL) and an MIC [2] of over 128 µM.
For `O=[N+]([O-])c1cn2c(n1)OC[C@@H](Oc1cc(-c3ccc(F)cc3)ccn1)C2`, the MIC [1] was 5.2 µM (≈ 1.85 µg/mL) and the MIC [2] was 28 µM (≈ 9.98 µg/mL).
Work on `O=[N+]([O-])c1cn2c(n1)OC[C@@H](Oc1cc(-c3ccc(C(F)(F)F)cc3)ccn1)C2` yielded an MIC [1] of 0.88 µM (≈ 0.358 µg/mL) and an MIC [2] of 32 µM (≈ 13 µg/mL).
Compound `O=[N+]([O-])c1cn2c(n1)OC[C@@H](Oc1cc(-c3ccc(C(F)(F)F)nc3)ccn1)C2` has an MIC [1] of 3 µM (≈ 1.22 µg/mL) and an MIC [2] of 27 µM (≈ 11 µg/mL).
`O=[N+]([O-])c1cn2c(n1)OC[C@@H](Oc1cc(-c3ccc(F)cc3)ncn1)C2` gave an MIC [1] of 0.99 µM (≈ 0.354 µg/mL) and an MIC [2] of 15 µM (≈ 5.36 µg/mL).
For `O=[N+]([O-])c1cn2c(n1)OC[C@@H](Oc1cc(-c3ccc(C(F)(F)F)cc3)ncn1)C2`, the MIC [1] was 0.8 µM (≈ 0.326 µg/mL) and the MIC [2] was 17 µM (≈ 6.92 µg/mL).
